From the array DNA melting data of Ke et al. (doi:10.1101/2024.01.08.574731)

Tests used:
[1] = folding enthalpy; higher = less favourable; fluorescence melt of hairpins on a sequencing array, two-state fit; conditions: sodium 0.088 M
In short: (§1)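 Hairpins were imaged by Cy3 fluorescence on a sequenced MiSeq flow cell with annealed Cy3 and quencher oligos, in 50 mM Na-HEPES pH 8.0, 25 mM NaCl, in 2.5 °C steps up to 60 °C. Bootstrapped two-state fits of normalised signals gave melting temperature and folding enthalpy. Four replicates were combined by inverse variance, and fitted temperatures were raised by 9.35 °C to match UV melts.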

[2] = melting temperature; fluorescence melt of hairpins on a sequencing array, two-state fit, raised by 9.35 °C to match UV melts; conditions: sodium 0.088 M
In short: as §1

Sequence	folding enthalpy [1]	Tm [2]
GCTACGGGAAACTGTAGC (((((.(....).)))))	-48.3 kcal/mol	52.1 °C
GCTACGGGAAACTGTGGC ((.((.(....).)).))	-30.7 kcal/mol	41.1 °C
GCTACTACGAAAGTAAGC (((..(((....))))))	-13.6 kcal/mol	29.5 °C
GCTAGAGAAATCTAGC ((((((....))))))	-30.4 kcal/mol	50.3 °C
GCTAGAGGAAACTCTGGC ((.((((....)))).))	-37.9 kcal/mol	48 °C
GCTAGCACGAAAGTGAGC (((..(((....))))))	-17.4 kcal/mol	35.1 °C
GCTAGCCCGAAAGGGAGC (((..(((....))))))	-14.3 kcal/mol	37.8 °C
GCTAGCGAAAGCTCTAGC ((((((....)))..)))	-15.3 kcal/mol	38.5 °C
GCTAGCGAAAGCTGCAGC ((((((....)))..)))	-13.2 kcal/mol	46 °C
GCTAGCGAAAGCTTCAGC ((((((....)))..)))	-10.9 kcal/mol	39.1 °C
GCTAGCGAAAGCTTTAGC ((((((....)))..)))	-14 kcal/mol	40.5 °C
GCTAGCGCGAAAGCGAGC (((..(((....))))))	-12.9 kcal/mol	44.9 °C
GCTAGCGGAAACGCCAGC (((.(((....))).)))	-23.6 kcal/mol	48.4 °C
GCTAGCGGAAACGCTAAC (.(((((....))))).)	-12.7 kcal/mol	40 °C
GCTAGGCGAAAGCATTGC ((.(.((....)).).))	-19.2 kcal/mol	42.1 °C
GCTAGGCGAAAGCCAGGC ((..(((....)))..))	-16.8 kcal/mol	54.9 °C
GCTAGGCGAAAGCCCAGC (((.(((....))).)))	-23.7 kcal/mol	50.7 °C
GCTAGGCGAAAGCGCAGC (((..((....))..)))	-15.8 kcal/mol	39.6 °C
GCTAGGCGAAAGCGTAGC ((((.((....)).))))	-33 kcal/mol	62.8 °C
GCTAGGCGAAAGCTCAGC (((..((....))..)))	-19.6 kcal/mol	42.9 °C
GCTAGGGCGAAAGCCAGC (((..(((....))))))	-15 kcal/mol	48 °C
GCTAGGGGAAACCCCAGC (((.(((....))).)))	-29.8 kcal/mol	49.1 °C
GCTAGTCCGAAAGGAAGC (((..(((....))))))	-16.1 kcal/mol	30 °C

Sequence	folding enthalpy [1]	Tm [2]
GCTAGTCGAAAGACAAGC (((.(((....))).)))	-34.7 kcal/mol	51.8 °C
GCTAGTGGAAACATTGGC ((.(.((....)).).))	-10.7 kcal/mol	28.2 °C
GCTATAGGAAACCATAGC (((((.(....).)))))	-29.8 kcal/mol	35.6 °C
GCTATCCGAAAGGAAGC (((.(((....))))))	-23.2 kcal/mol	46 °C
GCTATCGAAAGATAAAGC ((((((....)))..)))	-23.9 kcal/mol	33.6 °C
GCTATCGAAAGATTTAGC ((((((....)))..)))	-19.9 kcal/mol	32.7 °C
GCTATCGGAAACGATGGC ((.((((....)))).))	-47.6 kcal/mol	52.9 °C
GCTATGCGAAAGCAGGGC ((..(((....)))..))	-22.2 kcal/mol	54.8 °C
GCTATGCGAAAGCATTGC ((.((((....)))).))	-30.2 kcal/mol	60.3 °C
GCTATGCGAAAGCCTGGC ((.(.((....)).).))	-18.8 kcal/mol	36.9 °C
GCTATGCGAAAGCTGAGC (((..((....))..)))	-21.9 kcal/mol	47.4 °C
GCTATTCGAAAGAAAAGC (((.(((....))).)))	-27.9 kcal/mol	39.1 °C
GCTATTGGAAACAATAGC (((((((....)))))))	-47.7 kcal/mol	56 °C
GCTATTGGAAACAGTAGC ((((.((....)).))))	-30 kcal/mol	42.9 °C
GCTCAAACGAAAGTTAGC (((..(((....))))))	-22.6 kcal/mol	29.4 °C
GCTCAACGAAAGTTAAGC (((.(((....))).)))	-26.4 kcal/mol	42 °C
GCTCAAGAAATTGAGC ((((((....))))))	-34.1 kcal/mol	55.3 °C
GCTCAAGGAAACTCGAGC ((((.((....)).))))	-30.5 kcal/mol	38.3 °C
GCTCAATCGAAAGATAGC (((..(((....))))))	-11.6 kcal/mol	31.9 °C
GCTCACCCGAAAGGGAGC (((..(((....))))))	-19.4 kcal/mol	50.2 °C
GCTCACCGAAAGGTAAGC (((.(((....))).)))	-29.1 kcal/mol	48.6 °C
GCTCACGAAAGTGACAGC ((((((....)))..)))	-14.8 kcal/mol	43.2 °C
GCTCACGAAAGTGTCAGC ((((((....)))..)))	-17.4 kcal/mol	37.4 °C

Sequence	folding enthalpy [1]	Tm [2]
GCTCACGAAAGTGTGAGC ((((((....)))..)))	-34 kcal/mol	55.8 °C
GCTCACGCGAAAGCGAGC (((..(((....))))))	-15.1 kcal/mol	47.8 °C
GCTCACGGAAACGCGAGC ((((.((....)).))))	-51.9 kcal/mol	53.4 °C
GCTCACTCGAAAGAGAGC (((..(((....))))))	-25.1 kcal/mol	41.6 °C
GCTCAGCGAAAGCGAAGC (((..((....))..)))	-18.5 kcal/mol	43.3 °C
GCTCAGCGAAAGCGGGGC ((.(.((....)).).))	-25.5 kcal/mol	59.9 °C
GCTCAGCGAAAGCGTAGC (((..((....))..)))	-18.1 kcal/mol	49.7 °C
GCTCAGCGAAAGCTAAGC (((.(((....))).)))	-40.3 kcal/mol	46.7 °C
GCTCAGCGAAAGCTACGC ((..(((....)))..))	-11.4 kcal/mol	35 °C
GCTCAGCGAAAGCTATGC ((..(((....)))..))	-12.6 kcal/mol	36.4 °C
GCTCAGGGAAACCCGAGC ((((.((....)).))))	-35.8 kcal/mol	51.3 °C
GCTCAGGGAAACTTGGGC ((.((.(....).)).))	-20.6 kcal/mol	35.3 °C
GCTCAGTCGAAAGACAGC (((..(((....))))))	-15.3 kcal/mol	37.3 °C
GCTCATCGAAAGATAAGC (((.(((....))).)))	-23.8 kcal/mol	39.6 °C
GCTCATGCGAAAGCAAGC (((..(((....))))))	-10.8 kcal/mol	35 °C
GCTCATGGAAACATAAGC (((.(((....))).)))	-18.2 kcal/mol	32 °C
GCTCCAGGAAACTGGAAC (.(((((....))))).)	-18.7 kcal/mol	38.3 °C
GCTCCCCGAAAGGGAAGC (((.(((....))).)))	-34 kcal/mol	56.5 °C
GCTCCCCGAAAGGGTAGC (((.(((....))).)))	-21.7 kcal/mol	54 °C
GCTCCCGAAAGGGCAGC ((((((....))).)))	-30.2 kcal/mol	55.2 °C
GCTCCCGAAAGGGGCAGC ((((((....)))..)))	-12.5 kcal/mol	49.8 °C
GCTCCCGAAAGGGGGAGC ((((((....)))..)))	-23.8 kcal/mol	64.5 °C
GCTCCCGAAAGGGTAGC ((((((....))).)))	-32.2 kcal/mol	54.4 °C

Sequence	folding enthalpy [1]	Tm [2]
GCTCCCGAAAGGGTCAGC ((((((....)))..)))	-13.5 kcal/mol	41 °C
GCTCCCTCGAAAGAGAGC (((..(((....))))))	-19.5 kcal/mol	35.6 °C
GCTCCGCGAAAGCAGAGC ((((.((....)).))))	-31.6 kcal/mol	64 °C
GCTCCGCGAAAGCAGTGC ((.(.((....)).).))	-12.5 kcal/mol	41.4 °C
GCTCCGCGAAAGCCGAGC ((((.((....)).))))	-34.5 kcal/mol	58.4 °C
GCTCCGCGAAAGCGCCGC ((..(((....)))..))	-6.58 kcal/mol	28.9 °C
GCTCCGCGAAAGCGCGGC ((..(((....)))..))	-11.9 kcal/mol	44.8 °C
GCTCCGCGAAAGCTAAGC (((..((....))..)))	-9.02 kcal/mol	30.7 °C
GCTCCGGGAAACCGGAAC (.(((((....))))).)	-12.4 kcal/mol	43.2 °C
GCTCCTCGAAAGAGTAGC (((.(((....))).)))	-32.1 kcal/mol	45.5 °C
GCTCCTGGAAACAGGAAC (.(((((....))))).)	-19.3 kcal/mol	36.6 °C
GCTCGAGGAAACCCGAGC (((((.(....).)))))	-30.9 kcal/mol	54.3 °C
GCTCGAGGAAACTCGAAC (.(((((....))))).)	-18.1 kcal/mol	40.9 °C
GCTCGCCGAAAGGCCAGC (((.(((....))).)))	-18.1 kcal/mol	50.5 °C
GCTCGCGAAAGCGCTAGC ((((((....)))..)))	-11.9 kcal/mol	42.6 °C
GCTCGGCGAAAGCAAAGC (((..((....))..)))	-16.4 kcal/mol	37.8 °C
GCTCGGCGAAAGCAGTGC ((.(.((....)).).))	-11.7 kcal/mol	60.6 °C
GCTCGGCGAAAGCCAAGC (((.(((....))).)))	-35.8 kcal/mol	52.4 °C
GCTCGGCGAAAGCCTAGC (((.(((....))).)))	-40.8 kcal/mol	52.8 °C
GCTCGGCGAAAGCCTGGC ((..(((....)))..))	-12.7 kcal/mol	53.8 °C
GCTCGGGGAAACCCAAGC (((.(((....))).)))	-17.8 kcal/mol	45.3 °C
